ChEMBL document CHEMBL1148833, “3-Hydroxychromones as cyclin-dependent kinase inhibitors: synthesis and biological evaluation” (Bioorg Med Chem Lett, 2007)
pIC50: −log10 of the molar value.

Key:
[1] = biological target: Cyclin-dependent kinase 2 (Homo sapiens, UniProt P24941); test: Inhibition of CDK2
[2] = test system: EJ; test: Cytotoxicity against EJ cells after 48 hrs; format: functional; details: Homo sapiens
Procedure, shortened: (§1)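 Exponentially growing cells exposed to compound at various concentrations for 48 h, then cell numbers measured; concentration giving 50% growth inhibition determined; means of three experiments.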

[3] = test system: HCT-116; test: Cytotoxicity against HCT116 cells after 48 hrs; format: functional; details: Homo sapiens, HCT-116, 48 h; procedure, shortened: as §1
[4] = test system: SW-620; test: Cytotoxicity against SW620 cells after 48 hrs; format: functional; details: Homo sapiens, SW-620, 48 h; procedure, shortened: as §1
[5] = biological target: Cyclin-dependent kinase 1 (Homo sapiens, UniProt P06493); test: Inhibition of CDK1
[6] = test system: MDA-MB-468; test: Cytotoxicity against MDA-MB-468 cells after 48 hrs; format: functional; details: Homo sapiens, MDA-MB-468, 48 h; procedure, shortened: as §1

Cyclin-dependent kinase 1, sequence (P06493 whole entry): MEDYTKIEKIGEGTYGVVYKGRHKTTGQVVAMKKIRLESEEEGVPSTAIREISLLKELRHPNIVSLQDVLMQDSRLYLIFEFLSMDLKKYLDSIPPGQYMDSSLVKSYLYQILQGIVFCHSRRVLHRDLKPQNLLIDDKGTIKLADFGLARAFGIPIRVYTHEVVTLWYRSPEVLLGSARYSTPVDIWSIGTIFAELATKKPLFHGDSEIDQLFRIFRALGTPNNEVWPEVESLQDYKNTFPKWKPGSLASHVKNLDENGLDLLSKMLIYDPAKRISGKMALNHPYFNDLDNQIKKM

Row | pIC50 [1] | Structure (SMILES) | GI50 [2] [nM] | further results
1 | 5.40 | O=c1c(O)c(-c2ccc(O)c(O)c2)oc2ccccc12 | – | –
2 | < 3.30 | O=c1cc(-c2ccc(O)c(O)c2)oc2c(O)c(O)ccc12 | – | –
3 | < 3.30 | O=c1cc(-c2ccc(O)c(O)c2)oc2ccccc12 | – | –
4 | 5.80 | CCN(CC)c1cc(C)cc2c(=O)c(O)c(-c3ccc(O)c(O)c3)oc12 | – | –
5 | 6.20 | Cc1cc(N)c2oc(-c3ccc(O)c(O)c3)c(O)c(=O)c2c1 | – | –
6 | 5.40 | Cc1cc(N2C(=O)CNC2=O)c2oc(-c3ccc(O)c(O)c3)c(O)c(=O)c2c1 | – | –
7 | 7.25 | Cc1cc(N2C(=O)CN(C)C2=O)c2oc(-c3ccc(O)c(O)c3)c(O)c(=O)c2c1 | 1100 | –
8 | – | Cc1cc(N2CCCS2(=O)=O)c2oc(-c3ccc(O)c(O)c3)c(O)c(=O)c2c1 | 600 | GI50 [3]: 280 nM; GI50 [4]: 900 nM; pIC50 [5]: 6.89; GI50 [6]: 1000 nM
9 | 5.52 | Cc1cc(N2CCCC2)c2oc(-c3ccc(O)c(O)c3)c(O)c(=O)c2c1 | – | –
10 | 5.59 | Cc1cc(N2CCCCC2)c2oc(-c3ccc(O)c(O)c3)c(O)c(=O)c2c1 | – | –
11 | 6.19 | Cc1cc(N2CCN(C)CC2)c2oc(-c3ccc(O)c(O)c3)c(O)c(=O)c2c1 | – | –
12 | 5.82 | Cc1cc(N2C(=O)CCC2=O)c2oc(-c3ccc(O)c(O)c3)c(O)c(=O)c2c1 | 1200 | –
13 | – | Cc1cc(N2CCCS2(=O)=O)c2oc(-c3ccc(O)cc3)c(O)c(=O)c2c1 | 270 | GI50 [3]: 340 nM; GI50 [4]: 570 nM; pIC50 [5]: 6.35; GI50 [6]: 620 nM
14 | 5.80 | Cc1cc(N2CCCC2=O)c2oc(-c3ccc(O)c(O)c3)c(O)c(=O)c2c1 | – | –
15 | 5.36 | Cc1cc(N2C(=O)CCCC2=O)c2oc(-c3ccc(O)c(O)c3)c(O)c(=O)c2c1 | – | –
16 | – | Cc1cc(N2CCCS2(=O)=O)c2oc(-c3ccc(O)c(C#N)c3)c(O)c(=O)c2c1 | – | pIC50 [5]: 6.80
17 | 5.77 | Cc1cc(N2CCCS2(=O)=O)c2oc(-c3ccc(O)c(C(F)(F)F)c3)c(O)c(=O)c2c1 | 1300 | GI50 [3]: 910 nM; pIC50 [5]: 7.20
18 | 6.72 | Cc1cc(N2CCCS2(=O)=O)c2oc(-c3ccc(O)c(Cl)c3)c(O)c(=O)c2c1 | 65 | GI50 [3]: 37 nM; GI50 [4]: 64 nM; pIC50 [5]: 7.48; GI50 [6]: 180 nM
19 | – | Cc1cc(N2CCCS2(=O)=O)c2oc(-c3ccc(O)c(Br)c3)c(O)c(=O)c2c1 | 64 | GI50 [3]: 17 nM; GI50 [4]: 52 nM; pIC50 [5]: 7.72; GI50 [6]: 230 nM
20 | 5.30 | O=c1c(O)c(-c2ccc(O)c(O)c2)oc2cc(O)ccc12 [FISETIN] | – | –

Row | Structure (SMILES) | pIC50 [1] | GI50 [2] [nM] | further results
21 | O=c1cc(-c2ccc(O)c(O)c2)oc2cc(O)cc(O)c12 [LUTEOLIN] | 4.70 | – | –
22 | O=c1c(O)c(-c2ccc(O)c(O)c2)oc2cc(O)cc(O)c12 [QUERCETIN] | 4.40 | – | –
